Test results from ChEMBL document CHEMBL1144859, “Synthesis and evaluation of homodimeric GnRHR antagonists having a rigid bis-propargylated benzene core” (Bioorg Med Chem, 2008).

What was measured:
[1] = molecular target: T1, Gonadotropin-releasing hormone receptor (Homo sapiens, UniProt P30968); test: Antagonist activity at human recombinant GnRHR expressed in CHOK1 cells assessed as reduction in luminescence signal by luciferase reporter gene assay; type: functional, cell-based, CHO-K1
T1 sequence (P30968 whole entry): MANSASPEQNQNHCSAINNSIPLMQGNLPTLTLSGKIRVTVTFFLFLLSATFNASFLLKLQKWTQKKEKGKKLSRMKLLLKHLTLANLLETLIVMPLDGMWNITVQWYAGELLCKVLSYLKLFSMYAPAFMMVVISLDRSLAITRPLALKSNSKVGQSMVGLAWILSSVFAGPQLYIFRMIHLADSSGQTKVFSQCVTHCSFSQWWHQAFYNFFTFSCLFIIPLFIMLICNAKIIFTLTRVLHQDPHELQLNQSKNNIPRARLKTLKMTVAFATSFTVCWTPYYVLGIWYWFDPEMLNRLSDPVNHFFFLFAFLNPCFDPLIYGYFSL
How it was run: (§1)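 CHO-K1 cells stably expressing human GnRHR plus NFAT-luciferase reporter, grown in DMEM/10% FBS with geneticin, harvested and suspended in DMEM with insulin, apo-transferrin and 3% DMSO (7500 cells/well). Compounds (10 μM to 0.3 nM final, half-log) preincubated 30 min, then GnRH 3 nM final (EC80) for 4 h; luciferase substrate added, 1 h at room temperature in the dark; luminescence read.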

[2] = molecular target: T1, Gonadotropin-releasing hormone receptor; test: Displacement of [125I]triptorelin from human GnRHR expressed in CHO cells; type: cell-based
How it was run: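 Membranes from CHO cells stably expressing human GnRHR (20 μg protein) in 50 mM Tris-HCl pH 7.4, 2 mM MgCl2, 0.1% BSA, with 30,000 cpm [125I]triptorelin and five competitor concentrations, 45 min at 22 °C. Nonspecific binding was set with 1 μM ganirelix. Samples were filtered on PEI-soaked GF/B and counted by gamma counter.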

[3] = molecular target: T2, Gonadotropin-releasing hormone receptor (Homo sapiens) (UniProt P30968); test: Antagonist activity at human recombinant GnRHR expressed in CHOK1 cells assessed as reduction in luminescence signal at 3 uM by luciferase reporter gene assay; type: functional, cell-based; details: CHO-K1; how it was run: as §1
T2 sequence (whole entry): T1 sequence (P30968 whole entry)

[4] = molecular target: T2, Gonadotropin-releasing hormone receptor (Homo sapiens); test: Antagonist activity at human recombinant GnRHR expressed in CHOK1 cells assessed as reduction in luminescence signal at 10 uM by luciferase reporter gene assay; type: functional, cell-based; details: CHO-K1; how it was run: as §1
[5] = Cytotoxicity against human GnRHR expressing CHO cells assessed as cell viability at 10 uM after 4 hrs; type: cell-based, Cricetulus griseus; details: chinese hamster, read-out: Activity
How it was run: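 CHO cells with human GnRHR and luciferase reporter, plated in assay medium with or without 10 μM compound, 4 h at 37 °C. Cells were then trypsinised and suspended in PBS, mixed 1:1 with 0.8% trypan blue, and live cells were counted by hemocytometer.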

Structure (SMILES) | IC50 [1] [nM] | Ki [2] [nM] | Efficacy [3] [%] | Efficacy [4] [%] | viability at 4 h, 10 µM [5] [%]
CCNC(=O)Nc1ccc(-c2nc3n(Cc4c(F)cccc4F)cc(C(=O)OCC)c(=O)n3c2CN(CC(=O)N[C@@H](C)C(=O)NCC#Cc2ccccc2)Cc2ccccc2)cc1 | 1100 | 1600 | 63 | 61 | 
CCNC(=O)Nc1ccc(-c2nc3n(Cc4c(F)cccc4F)cc(C(=O)OCC)c(=O)n3c2CN(CC(=O)NCC(=O)NCC#Cc2ccc(C#CCNC(=O)CNC(=O)CN(Cc3ccccc3)Cc3c(-c4ccc(NC(=O)NCC)cc4)nc4n(Cc5c(F)cccc5F)cc(C(=O)OCC)c(=O)n34)cc2)Cc2ccccc2)cc1 |  | 530 | 34 | 59 | 
CCNC(=O)Nc1ccc(-c2nc3n(Cc4c(F)cccc4F)cc(C(=O)OCC)c(=O)n3c2CN(CC(=O)NCCCCCC(=O)NCC#Cc2ccc(C#CCNC(=O)CCCCCNC(=O)CN(Cc3ccccc3)Cc3c(-c4ccc(NC(=O)NCC)cc4)nc4n(Cc5c(F)cccc5F)cc(C(=O)OCC)c(=O)n34)cc2)Cc2ccccc2)cc1 |  | 620 | 54 | 67 | 
CCNC(=O)Nc1ccc(-c2nc3n(Cc4c(F)cccc4F)cc(C(=O)OCC)c(=O)n3c2CN(CC(=O)N[C@H](C(=O)NCC#Cc2ccc(C#CCNC(=O)[C@@H](NC(=O)CN(Cc3ccccc3)Cc3c(-c4ccc(NC(=O)NCC)cc4)nc4n(Cc5c(F)cccc5F)cc(C(=O)OCC)c(=O)n34)C(C)C)cc2)C(C)C)Cc2ccccc2)cc1 |  | 720 | 31 | 34 | 
CCNC(=O)Nc1ccc(-c2nc3n(Cc4c(F)cccc4F)cc(C(=O)OCC)c(=O)n3c2CN(CC(=O)NCCCC(=O)NCC#Cc2ccccc2)Cc2ccccc2)cc1 | 680 | 580 | 97 | 96 | 95
CCNC(=O)Nc1ccc(-c2nc3n(Cc4c(F)cccc4F)cc(C(=O)OCC)c(=O)n3c2CN(CC(=O)N[C@@H](C)C(=O)NCC#Cc2cccc(C#CCNC(=O)[C@H](C)NC(=O)CN(Cc3ccccc3)Cc3c(-c4ccc(NC(=O)NCC)cc4)nc4n(Cc5c(F)cccc5F)cc(C(=O)OCC)c(=O)n34)c2)Cc2ccccc2)cc1 |  | 5300 | 18 | 14 | 
CCNC(=O)Nc1ccc(-c2nc3n(Cc4c(F)cccc4F)cc(C(=O)OCC)c(=O)n3c2CN(CC(=O)N2CCC(C(=O)NCC#Cc3ccc(C#CCNC(=O)C4CCN(C(=O)CN(Cc5ccccc5)Cc5c(-c6ccc(NC(=O)NCC)cc6)nc6n(Cc7c(F)cccc7F)cc(C(=O)OCC)c(=O)n56)CC4)cc3)CC2)Cc2ccccc2)cc1 |  | 510 | 35 | 48 | 
CCNC(=O)Nc1ccc(-c2nc3n(Cc4c(F)cccc4F)cc(C(=O)OCC)c(=O)n3c2CN(CC(=O)N2CCC(C(=O)NCC#Cc3ccccc3)CC2)Cc2ccccc2)cc1 | 460 | 140 | 83 | 82 | 
CCNC(=O)Nc1ccc(-c2nc3n(Cc4c(F)cccc4F)cc(C(=O)OCC)c(=O)n3c2CN(CC(=O)N2CCC[C@H]2C(=O)NCC#Cc2ccccc2)Cc2ccccc2)cc1 | 560 | 260 | 87 | 89 | 
CCNC(=O)Nc1ccc(-c2nc3n(Cc4c(F)cccc4F)cc(C(=O)OCC)c(=O)n3c2CN(CC(=O)NCCCCCC(=O)NCC#Cc2cccc(C#CCNC(=O)CCCCCNC(=O)CN(Cc3ccccc3)Cc3c(-c4ccc(NC(=O)NCC)cc4)nc4n(Cc5c(F)cccc5F)cc(C(=O)OCC)c(=O)n34)c2)Cc2ccccc2)cc1 |  | 930 | 44 | 58 | 
CCNC(=O)Nc1ccc(-c2nc3n(Cc4c(F)cccc4F)cc(C(=O)OCC)c(=O)n3c2CN(CC(=O)NCCCC(=O)NCC#Cc2ccc(C#CCNC(=O)CCCNC(=O)CN(Cc3ccccc3)Cc3c(-c4ccc(NC(=O)NCC)cc4)nc4n(Cc5c(F)cccc5F)cc(C(=O)OCC)c(=O)n34)cc2)Cc2ccccc2)cc1 |  | 600 | 68 | 85 | 95
CCNC(=O)Nc1ccc(-c2nc3n(Cc4c(F)cccc4F)cc(C(=O)OCC)c(=O)n3c2CN(CC(=O)NCCCC(=O)NCC#Cc2cccc(C#CCNC(=O)CCCNC(=O)CN(Cc3ccccc3)Cc3c(-c4ccc(NC(=O)NCC)cc4)nc4n(Cc5c(F)cccc5F)cc(C(=O)OCC)c(=O)n34)c2)Cc2ccccc2)cc1 |  | 820 | 40 | 57 | 
CCNC(=O)Nc1ccc(-c2nc3n(Cc4c(F)cccc4F)cc(C(=O)OCC)c(=O)n3c2CN(CC(=O)N2CCC[C@H]2C(=O)NCC#Cc2ccc(C#CCNC(=O)[C@@H]3CCCN3C(=O)CN(Cc3ccccc3)Cc3c(-c4ccc(NC(=O)NCC)cc4)nc4n(Cc5c(F)cccc5F)cc(C(=O)OCC)c(=O)n34)cc2)Cc2ccccc2)cc1 |  | 740 | 46 | 65 | 
CCNC(=O)Nc1ccc(-c2nc3n(Cc4c(F)cccc4F)cc(C(=O)OCC)c(=O)n3c2CN(CC(=O)N2CCC(C(=O)NCC#Cc3cccc(C#CCNC(=O)C4CCN(C(=O)CN(Cc5ccccc5)Cc5c(-c6ccc(NC(=O)NCC)cc6)nc6n(Cc7c(F)cccc7F)cc(C(=O)OCC)c(=O)n56)CC4)c3)CC2)Cc2ccccc2)cc1 |  | 400 | 68 | 86 | 
CCNC(=O)Nc1ccc(-c2nc3n(Cc4c(F)cccc4F)cc(C(=O)OCC)c(=O)n3c2CN(CC(=O)NCCCCCC(=O)NCC#Cc2ccccc2)Cc2ccccc2)cc1 | 440 | 380 | 97 | 99 | 
CCNC(=O)Nc1ccc(-c2nc3n(Cc4c(F)cccc4F)cc(C(=O)OCC)c(=O)n3c2CN(CC(=O)NCC(=O)NCC#Cc2ccccc2)Cc2ccccc2)cc1 | 460 | 170 | 92 | 95 | 
CCNC(=O)Nc1ccc(-c2nc3n(Cc4c(F)cccc4F)cc(C(=O)OCC)c(=O)n3c2CN(CC(=O)N2CCC[C@H]2C(=O)NCC#Cc2cccc(C#CCNC(=O)[C@@H]3CCCN3C(=O)CN(Cc3ccccc3)Cc3c(-c4ccc(NC(=O)NCC)cc4)nc4n(Cc5c(F)cccc5F)cc(C(=O)OCC)c(=O)n34)c2)Cc2ccccc2)cc1 |  | 930 | 31 | 67 | 
CCNC(=O)Nc1ccc(-c2nc3n(Cc4c(F)cccc4F)cc(C(=O)OCC)c(=O)n3c2CN(CC(=O)N[C@H](C(=O)NCC#Cc2cccc(C#CCNC(=O)[C@@H](NC(=O)CN(Cc3ccccc3)Cc3c(-c4ccc(NC(=O)NCC)cc4)nc4n(Cc5c(F)cccc5F)cc(C(=O)OCC)c(=O)n34)C(C)C)c2)C(C)C)Cc2ccccc2)cc1 |  | 2200 | 28 | 43 | 
CCNC(=O)Nc1ccc(-c2nc3n(Cc4c(F)cccc4F)cc(C(=O)OCC)c(=O)n3c2CN(CC(=O)NCC(=O)NCC#Cc2cccc(C#CCNC(=O)CNC(=O)CN(Cc3ccccc3)Cc3c(-c4ccc(NC(=O)NCC)cc4)nc4n(Cc5c(F)cccc5F)cc(C(=O)OCC)c(=O)n34)c2)Cc2ccccc2)cc1 |  | 1100 | 20 | 9 | 
CCNC(=O)Nc1ccc(-c2nc3n(Cc4c(F)cccc4F)cc(C(=O)OCC)c(=O)n3c2CN(CC(=O)N[C@@H](C)C(=O)NCC#Cc2ccc(C#CCNC(=O)[C@H](C)NC(=O)CN(Cc3ccccc3)Cc3c(-c4ccc(NC(=O)NCC)cc4)nc4n(Cc5c(F)cccc5F)cc(C(=O)OCC)c(=O)n34)cc2)Cc2ccccc2)cc1 |  | 480 | 42 | 52 | 
CCNC(=O)Nc1ccc(-c2nc3n(Cc4c(F)cccc4F)cc(C(=O)OCC)c(=O)n3c2CN(CC(=O)N[C@H](C(=O)NCC#Cc2ccccc2)C(C)C)Cc2ccccc2)cc1 | 520 | 770 | 64 | 60 | 
